Results collected from several papers.
Compare with care: the assays were run in different laboratories.
PIK3CG: Phosphatidylinositol 4,5-bisphosphate 3-kinase catalytic subunit gamma isoform (PIK3CG, Homo sapiens, UniProt P48736)
ADRA2B: Alpha-2B adrenergic receptor (ADRA2B, Homo sapiens, UniProt P18089)

Nc1ncnc2c1ncn2C1CCCC1
Kd (Inositol-tetrakisphosphate 1-kinase (Homo sapiens, UniProt Q13572); binding, ITC; pH 7.2): 52 nM

CCc1ccc(N=C2C(=O)N(Cc3ccccc3)c3ccccc32)cc1
IC50 (PIK3CG; enzyme activity, inhibitor, ADP detection): 2.09 nM

Cc1cc(Oc2ncccc2CN2CCN(c3ccccn3)CC2)ccc1-c1c(C)c(=O)[nH]c(=O)n1C
Ki (ADRA2B; ligand displacement, radioligand): 267 nM

CN1CCc2nc(NC(=O)C3=NN(c4ccc(F)cc4)C(C(N)=O)C3)sc2C1 (centres unmarked)
Kd (DDB1- and CUL4-associated factor 7 (Homo sapiens, UniProt P61962); binding, SPR): > 71000 nM

Cc1cc(Oc2ncccc2CN2CCN(c3ccc(Cl)cc3)CC2)ccc1-c1c(C)c(=O)[nH]c(=O)n1C
Ki (ADRA2B; ligand displacement, radioligand): 338 nM

NC(=O)C1=CN([C@@H]2O[C@H](COP(=O)(O)OP(=O)(O)OC[C@H]3O[C@@H](n4cnc5c(N)ncnc54)[C@H](OP(=O)(O)O)[C@@H]3O)[C@@H](O)[C@H]2O)C=CC1
Kd (MECR (Homo sapiens, UniProt Q9BV79); binding, ITC): 956 nM

COc1cc(N=C2C(=O)N(Cc3ccccc3)c3ccccc32)cc(OC)c1
IC50 (PIK3CG; enzyme activity, inhibitor, ADP detection): 1.94 nM

N#Cc1ccc2c(CN3CCOCC3)cc(-c3ccc([C@@H]4CCC(=O)N4)cc3)nc2c1
Kd (Advanced glycosylation end product-specific receptor (AGER, Homo sapiens, UniProt Q15109); binding, fluorescence): 1 nM

NC(=O)C1CN(C(=O)CCl)c2ccccc2O1 (centres unmarked)
Kd (Creatine kinase U-type, mitochondrial (CKMT1A, Homo sapiens, UniProt P12532); binding, MST): 13000 nM

Cc1ccc(CN2C(=O)C(=Nc3cccc(C)c3)c3ccccc32)cc1
IC50 (PIK3CG; enzyme activity, inhibitor, ADP detection): 0.98 nM

Cc1cc(Oc2ncccc2CN2CCN(c3ccccc3O)CC2)ccc1-c1c(C)c(=O)[nH]c(=O)n1C
Ki (ADRA2B; ligand displacement, radioligand): 97.5 nM

CC(C)C[C@H](NC(=O)[C@H](CC(C)C)NC(=O)[C@H](Cc1c[nH]c2ccccc12)NC(=O)[C@H](CCC(N)=O)NC(=O)[C@@H](NC(=O)[C@H](Cc1ccccc1)NC(=O)[C@H](CC(=O)O)NC(=O)[C@H](CCC(N)=O)NC(=O)[C@H](C)NC(=O)[C@H](C)NC(=O)[C@H](CCCNC(=N)N)NC(=O)[C@H](CCC(=O)O)NC(=O)[C@H](CC(=O)O)NC(=O)[C@H](CC(C)C)NC(=O)[C@H](Cc1ccc(O)cc1)NC(=O)[C@H](CCCCN)NC(=O)[C@H](CO)NC(=O)[C@H](Cc1ccc(O)cc1)NC(=O)[C@H](CC(=O)O)NC(=O)[C@H](CO)NC(=O)[C@@H](NC(=O)[C@H](Cc1ccccc1)NC(=O)[C@@H](NC(=O)CNC(=O)[C@H](CCC(N)=O)NC(=O)C(C)(C)NC(=O)[C@@H](N)Cc1c[nH]cn1)[C@@H](C)O)[C@@H](C)O)C(C)C)C(=O)N[C@@H](CC(=O)O)C(=O)NCC(=O)NCC(=O)N1CCC[C@H]1C(=O)N[C@@H](CO)C(=O)N[C@@H](CC(C)C)C(=O)N[C@@H](CCCNC(=N)N)C(=O)N[C@@H](Cc1c[nH]cn1)C(=O)N[C@@H](Cc1ccc(O)cc1)C(=O)N[C@@H](CC(C)C)C(=O)N[C@@H](CC(N)=O)C(=O)N[C@@H](CC(C)C)C(=O)N[C@H](C(=O)N[C@H](C(=O)N[C@@H](CCCNC(=N)N)C(=O)N[C@@H](CCC(N)=O)C(=O)N[C@@H](CCCNC(=N)N)C(=O)N[C@@H](Cc1ccc(O)cc1)C(N)=O)[C@@H](C)O)C(C)C
EC50 (Glucagon receptor (GCGR, Homo sapiens, UniProt P47871); reporter gene, agonist, luciferase): 0.12 nM

CCC(C(=O)N1C(=O)C(=Nc2ccc(Cl)cc2Br)c2ccccc21)c1ccccc1 (centres unmarked)
IC50 (PIK3CG; enzyme activity, inhibitor, ADP detection): 28.3 nM

Cc1cc(Oc2ncccc2CN2CCN(c3ccccc3C)CC2)ccc1-c1c(C)c(=O)[nH]c(=O)n1C
Ki (ADRA2B; ligand displacement, radioligand): 28.4 nM
